As usually defined, the Ki is a dissociation constant, usually derived from enzyme kinetics or from competition with a known ligand. High values mean weaker binding, low ones tighter binding.

Where only a bound is given, the exact number is not on record here.

Ki and CLint scaled data for 29 compounds are collected here from ChEMBL document CHEMBL1142770, “Structure-activity relationships of 1,3,5-triazine-2,4,6-triones as human gonadotropin-releasing hormone receptor antagonists” (Bioorg Med Chem Lett, 2005).

The target in the first data set is T1, Gonadotropin-releasing hormone receptor (Homo sapiens, UniProt P30968).
T1 sequence (P30968 whole entry): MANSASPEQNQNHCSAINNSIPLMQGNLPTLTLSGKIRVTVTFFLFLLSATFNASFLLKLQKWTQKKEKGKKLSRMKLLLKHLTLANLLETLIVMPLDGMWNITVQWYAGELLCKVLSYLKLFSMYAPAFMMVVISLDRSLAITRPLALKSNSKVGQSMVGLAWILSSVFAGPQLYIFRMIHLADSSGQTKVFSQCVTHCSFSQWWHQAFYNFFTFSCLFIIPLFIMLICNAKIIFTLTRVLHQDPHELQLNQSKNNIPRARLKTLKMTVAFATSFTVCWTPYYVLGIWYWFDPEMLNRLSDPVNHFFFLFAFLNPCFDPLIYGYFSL
In words: In vitro ability to inhibit des-Gly[125I-Tyr, DLeu, NMeLeu,Pro-NEt]-GnRH radioligand binding to the cloned human GnRH receptor stably expressed in HEK293 cells.
Conditions: not given
The format is cell-based. In short, it runs like this:
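A standard antagonist on each plate controlled for plate-to-plate variation. Key compounds were run in three to eight independent experiments.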
On to `COc1cccc(-n2c(=O)n(Cc3c(F)cccc3Cl)c(=O)n(C[C@H](N)c3ccccc3)c2=O)c1F`, for which affinity was put at a Ki of 5 nM.
Still for that read-out and setting: then `COc1ccccc1Cn1c(=O)n(C[C@H](N)c2ccccc2)c(=O)n(-c2cccc(OC)c2F)c1=O`, with 120 nM; and `COc1cccc(-n2c(=O)n(Cc3c(F)cccc3F)c(=O)n(CC(N)CC(C)C)c2=O)c1F` (centres undefined), with 620 nM.
`COc1cccc(-n2c(=O)n(CCC(N)c3ccccc3Cl)c(=O)n(Cc3c(F)cccc3F)c2=O)c1` (centres undefined): the Ki came out at 180 nM.
The same measure, in the same setting: then `COc1cccc(-n2c(=O)n(CCC(N)c3cccc(F)c3)c(=O)n(Cc3c(F)cccc3F)c2=O)c1` (centres undefined), with 66 nM; and `COc1cccc(-n2c(=O)n(CCC(N)c3ccccc3)c(=O)n(Cc3c(F)cccc3F)c2=O)c1` (centres undefined), with 70 nM.
Still for that read-out and setting: in the case of `COc1cccc(-n2c(=O)n(Cc3c(F)cccc3F)c(=O)n(CC(CN)c3ccccc3)c2=O)c1` (centres undefined) it was 28 nM; in that of `COc1cccc(-n2c(=O)n(CCC(N)c3ccccc3C)c(=O)n(Cc3c(F)cccc3F)c2=O)c1` (centres undefined), 75 nM.
On the same count and under the same terms, in the case of `COc1cccc(-n2c(=O)n(Cc3c(F)cccc3F)c(=O)n(C[C@H](N)c3ccccc3)c2=O)c1F` it was 9 nM; in that of `COc1cccc(-n2c(=O)n(Cc3c(F)cccc3F)c(=O)n(CC(N)c3ccccc3F)c2=O)c1F` (centres undefined), 20 nM.
`COc1cccc(-n2c(=O)n(CC3CCCCC3)c(=O)n(C[C@H](N)c3ccccc3)c2=O)c1F` gave an inhibition constant Ki of over 10000 nM.
Same read-out and setting: in the case of `COc1cccc(-n2c(=O)n(Cc3c(Cl)cccc3Cl)c(=O)n(C[C@H](N)c3ccccc3)c2=O)c1F` it was 36 nM.
Compound `COc1cccc(-n2c(=O)n(Cc3ccccc3F)c(=O)n(C[C@H](N)c3ccccc3)c2=O)c1F` returned a Ki of 11 nM.
On the same count and under the same terms, then `COc1cccc(-n2c(=O)n(Cc3c(F)cccc3C(F)(F)F)c(=O)n(C[C@H](N)c3ccccc3)c2=O)c1F`, with 3 nM.
Compound `COc1cccc(-n2c(=O)n(Cc3c(Cl)cccc3C#N)c(=O)n(C[C@H](N)c3ccccc3)c2=O)c1F` registered a Ki of 73 nM.
Compound `COc1cccc(-n2c(=O)n(Cc3c(F)cccc3F)c(=O)n(CC(N)c3ccccc3F)c2=O)c1` (centres undefined) had a Ki of 120 nM.
Same read-out and setting: then `COc1cccc(-n2c(=O)n(CCC(N)c3cccnc3)c(=O)n(Cc3c(F)cccc3F)c2=O)c1` (centres undefined), with 580 nM; and `COc1cccc(-n2c(=O)n(CCC(N)c3ccc(F)cc3)c(=O)n(Cc3c(F)cccc3F)c2=O)c1` (centres undefined), with 83 nM; and `COc1cccc(-n2c(=O)n(CCC(N)c3ccccc3F)c(=O)n(Cc3c(F)cccc3F)c2=O)c1` (centres undefined), with 800 nM.
Same read-out and setting: then `COc1cccc(-n2c(=O)n(CC[C@H](N)CC(C)C)c(=O)n(Cc3c(F)cccc3F)c2=O)c1F`, with 1500 nM; and `COc1cccc(-n2c(=O)n(Cc3cccnc3Cl)c(=O)n(C[C@H](N)c3ccccc3)c2=O)c1F`, with 66 nM; and `COc1cccc(-n2c(=O)n(CC[C@H](N)c3ccccc3)c(=O)n(Cc3c(F)cccc3F)c2=O)c1F`, with 24 nM.
Still for that read-out and setting: then `COc1cccc(-n2c(=O)n(Cc3ccccc3C)c(=O)n(C[C@H](N)c3ccccc3)c2=O)c1F`, with 29 nM; and `COc1cccc(-n2c(=O)n(CCC(N)c3cccs3)c(=O)n(Cc3c(F)cccc3F)c2=O)c1` (centres undefined), with 27 nM.
The compound `COc1cccc(-n2c(=O)n(Cc3ccccc3Cl)c(=O)n(C[C@H](N)c3ccccc3)c2=O)c1F` registered a Ki of 20 nM.
The same measure, in the same setting: then `COc1cccc(-n2c(=O)n(C[C@H](N)c3ccccc3)c(=O)n(C(C)c3c(F)cccc3F)c2=O)c1F` (some centres undefined), with 630 nM.

System in a further data set: not listed separately
In words: Intrinsic clearance in human liver microsomes(HLM) for metabolic stability. The class given is ADME, Microsome. Particulars: read-out: CI. (In general: Liver microsomes are a subcellular fraction often used to study metabolism.)
Take `COc1cccc(-n2c(=O)n(Cc3ccccc3OC(F)(F)F)c(=O)n(C[C@H](N)c3ccccc3)c2=O)c1F`: the CLint scaled turned out to be 146 mL/min/kg.
Same read-out and setting: in the case of `COc1cccc(-n2c(=O)n(Cc3c(F)cccc3Br)c(=O)n(C[C@H](N)c3ccccc3)c2=O)c1F` it was 158 mL/min/kg; in that of `COc1cccc(-n2c(=O)n(Cc3ccccc3C#N)c(=O)n(C[C@H](N)c3ccccc3)c2=O)c1F`, 249 mL/min/kg.
